Ki, Activity and EC50 data for 20 molecules are collected here from ChEMBL document CHEMBL1914381, “New spirocyclic Δ²-isoxazoline derivatives related to selective agonists of α7 neuronal nicotinic acetylcholine receptors” (Eur J Med Chem, 2011).

pEC50, pKi: −log10 of the molar value.

The target of test [1] is Neuronal acetylcholine receptor; alpha4/beta2 (Rattus norvegicus, UniProt P09483+P12390). Kind of test: Displacement of [3H]epibatidine from alpha4beta2 nAChR in rat cortical membranes by beta counting relative to acetylcholine. It is filed as cell membranes, Membrane. In a few lines:
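Rat cortex membranes pre-incubated with […] to block α7 sites. Then 30 min r.t. with test compound (10 pM–10 mM), then overnight at 4 °C with 0.075 nM [3H]epibatidine. Nonspecific binding with 100 nM unlabelled epibatidine. Filtered on PEI-soaked GF/C filters and washed; beta counting. Ki fitted from three competition experiments by non-linear least squares; >100 mM when no inhibition up to 100 mM.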

Test [2] concerns the target Neuronal acetylcholine receptor subunit alpha-7 (Rattus norvegicus, UniProt Q05941). Kind of test: Displacement of [125I]-alpha-bungarotoxin from alpha7 nAChR in rat cortical membranes by gamma counting. It is filed as cell membranes, Membrane. An outline of the steps: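 Rat cortex membranes (two rats per experiment, homogenized and centrifuged twice at 60,000g) in Tris-HCl buffer pH 7 with protease inhibitors. Pre-incubated 30 min r.t. with test compound (10 pM–10 mM), then overnight at r.t. with 1 nM [125I]α-bungarotoxin. Nonspecific binding with […]. Filtered on polyethylenimine-soaked GF/C filters; gamma counting. Ki fitted from three competition experiments by non-linear least squares; >100 mM when no inhibition up to 100 mM.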

The target of test [3] is Neuronal acetylcholine receptor; alpha3/beta4 (Homo sapiens, UniProt P30926+P32297). Kind of test: Displacement of [3H]epibatidine from alpha3beta4 nAChR expressed in human HEK293 cells by beta liquid scintillation counting. It is filed as cell-based. An outline of the steps: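 HEK 293 cells transiently transfected with α3 and β4 cDNAs by JetPEI and harvested after 48 h. Compound pre-incubated 5 min, then overnight at 4 °C with 0.25 nM [3H]epibatidine in Tris-HCl pH 7 buffer with 2 mg/ml BSA. Nonspecific binding with 100 nM cold epibatidine. Cells washed seven times with ice-cold PBS; liquid scintillation counting.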

For test [4], the target named is Neuronal acetylcholine receptor subunit alpha-7 (Homo sapiens, UniProt P36544). Kind of test: Agonist activity at human alpha7 nAChR expressed in rat GH4C1 cells assessed as maximal electric current amplitude at 1 mM by whole-cell patch clamp electrophysiology assay relative to acetylcholine. Format: functional, cell-based. The conditions noted are these: for Activity: GH4-C1. In a few lines: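 GH4C1 cells stably transfected with human α7 subunit; whole-cell patch clamp, holding potential −70 mV, fast gravity-driven perfusion exchanger. Compound applied at 1 mM; current amplitude normalized to that from ACh 1 mM on the same cell. n = 8–12 cells.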
Sequence of Neuronal acetylcholine receptor subunit alpha-7 (Homo sapiens, UniProt P36544) (P36544 whole entry, the tested form may be a part): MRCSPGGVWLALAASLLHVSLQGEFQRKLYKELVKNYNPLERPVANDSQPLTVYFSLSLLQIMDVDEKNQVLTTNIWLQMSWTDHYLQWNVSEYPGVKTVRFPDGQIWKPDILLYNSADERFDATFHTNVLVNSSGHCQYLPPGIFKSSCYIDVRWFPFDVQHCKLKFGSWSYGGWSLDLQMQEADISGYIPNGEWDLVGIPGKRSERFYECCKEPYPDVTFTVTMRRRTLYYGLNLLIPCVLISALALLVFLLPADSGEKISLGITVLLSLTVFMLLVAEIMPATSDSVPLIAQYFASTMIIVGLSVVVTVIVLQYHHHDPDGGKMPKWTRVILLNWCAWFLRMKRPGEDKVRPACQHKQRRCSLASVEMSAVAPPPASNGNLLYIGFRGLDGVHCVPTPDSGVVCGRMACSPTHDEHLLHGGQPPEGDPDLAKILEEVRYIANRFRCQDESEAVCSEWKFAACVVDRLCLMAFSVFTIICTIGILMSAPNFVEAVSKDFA

Sequence of Neuronal acetylcholine receptor; alpha3/beta4 (P30926 whole entry): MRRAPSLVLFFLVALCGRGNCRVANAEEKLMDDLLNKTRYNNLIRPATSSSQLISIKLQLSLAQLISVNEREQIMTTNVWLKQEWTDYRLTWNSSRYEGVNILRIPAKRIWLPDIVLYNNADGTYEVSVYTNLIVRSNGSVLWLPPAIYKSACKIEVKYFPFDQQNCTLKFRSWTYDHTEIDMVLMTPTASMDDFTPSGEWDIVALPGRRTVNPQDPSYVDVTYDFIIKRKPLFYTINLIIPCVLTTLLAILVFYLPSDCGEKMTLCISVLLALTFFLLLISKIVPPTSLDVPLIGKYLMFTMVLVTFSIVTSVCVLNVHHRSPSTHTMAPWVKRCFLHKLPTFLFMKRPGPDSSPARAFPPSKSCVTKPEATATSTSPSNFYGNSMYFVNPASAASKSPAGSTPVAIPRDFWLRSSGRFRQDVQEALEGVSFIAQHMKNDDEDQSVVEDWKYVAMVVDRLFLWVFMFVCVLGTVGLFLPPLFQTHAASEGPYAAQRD
Sequence of Neuronal acetylcholine receptor; alpha3/beta4 (P32297 whole entry): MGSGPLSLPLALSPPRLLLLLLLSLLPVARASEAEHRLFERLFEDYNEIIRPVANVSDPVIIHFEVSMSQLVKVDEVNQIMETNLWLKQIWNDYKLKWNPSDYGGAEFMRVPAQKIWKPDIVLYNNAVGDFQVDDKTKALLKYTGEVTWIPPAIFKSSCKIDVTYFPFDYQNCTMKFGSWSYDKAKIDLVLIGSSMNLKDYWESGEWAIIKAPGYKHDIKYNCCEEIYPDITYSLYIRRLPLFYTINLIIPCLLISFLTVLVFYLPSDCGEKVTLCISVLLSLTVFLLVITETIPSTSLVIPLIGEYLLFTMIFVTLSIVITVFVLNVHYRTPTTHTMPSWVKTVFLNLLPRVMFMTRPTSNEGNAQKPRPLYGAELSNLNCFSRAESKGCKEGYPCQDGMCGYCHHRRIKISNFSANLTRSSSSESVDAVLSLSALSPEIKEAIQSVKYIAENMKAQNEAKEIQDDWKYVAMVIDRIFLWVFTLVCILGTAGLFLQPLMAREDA
Sequence of Neuronal acetylcholine receptor subunit alpha-7 (Rattus norvegicus, UniProt Q05941) (Q05941 whole entry): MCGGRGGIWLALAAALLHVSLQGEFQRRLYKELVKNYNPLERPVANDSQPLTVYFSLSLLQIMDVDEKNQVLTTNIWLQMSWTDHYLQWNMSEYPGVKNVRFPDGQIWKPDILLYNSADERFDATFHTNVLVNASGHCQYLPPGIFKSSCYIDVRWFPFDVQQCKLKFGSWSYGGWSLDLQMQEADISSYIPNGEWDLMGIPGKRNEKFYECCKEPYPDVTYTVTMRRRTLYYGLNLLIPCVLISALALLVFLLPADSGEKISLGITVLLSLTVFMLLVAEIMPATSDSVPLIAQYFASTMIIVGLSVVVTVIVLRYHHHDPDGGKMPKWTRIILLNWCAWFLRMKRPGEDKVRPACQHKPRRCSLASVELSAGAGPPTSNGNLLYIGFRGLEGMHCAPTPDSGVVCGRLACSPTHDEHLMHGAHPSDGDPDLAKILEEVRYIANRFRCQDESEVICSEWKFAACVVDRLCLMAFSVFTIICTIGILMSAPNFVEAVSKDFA
Sequence of Neuronal acetylcholine receptor; alpha4/beta2 (P09483 whole entry): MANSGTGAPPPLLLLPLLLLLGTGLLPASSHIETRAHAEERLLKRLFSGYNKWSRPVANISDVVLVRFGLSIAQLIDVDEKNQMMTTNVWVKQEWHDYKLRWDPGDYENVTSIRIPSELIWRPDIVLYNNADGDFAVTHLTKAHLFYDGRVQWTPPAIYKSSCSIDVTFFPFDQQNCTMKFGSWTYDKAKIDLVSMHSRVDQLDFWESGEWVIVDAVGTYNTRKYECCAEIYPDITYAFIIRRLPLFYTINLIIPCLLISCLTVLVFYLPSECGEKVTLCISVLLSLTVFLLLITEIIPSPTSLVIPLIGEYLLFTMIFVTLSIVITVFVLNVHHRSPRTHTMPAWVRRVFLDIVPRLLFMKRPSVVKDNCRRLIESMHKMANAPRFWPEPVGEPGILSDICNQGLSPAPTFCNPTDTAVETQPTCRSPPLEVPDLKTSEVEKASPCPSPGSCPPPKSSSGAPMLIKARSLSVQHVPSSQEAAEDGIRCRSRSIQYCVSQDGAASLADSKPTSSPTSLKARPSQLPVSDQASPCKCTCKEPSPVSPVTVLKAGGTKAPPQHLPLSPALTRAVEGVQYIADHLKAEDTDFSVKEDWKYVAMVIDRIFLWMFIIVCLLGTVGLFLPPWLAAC
Sequence of Neuronal acetylcholine receptor; alpha4/beta2 (P12390 whole entry): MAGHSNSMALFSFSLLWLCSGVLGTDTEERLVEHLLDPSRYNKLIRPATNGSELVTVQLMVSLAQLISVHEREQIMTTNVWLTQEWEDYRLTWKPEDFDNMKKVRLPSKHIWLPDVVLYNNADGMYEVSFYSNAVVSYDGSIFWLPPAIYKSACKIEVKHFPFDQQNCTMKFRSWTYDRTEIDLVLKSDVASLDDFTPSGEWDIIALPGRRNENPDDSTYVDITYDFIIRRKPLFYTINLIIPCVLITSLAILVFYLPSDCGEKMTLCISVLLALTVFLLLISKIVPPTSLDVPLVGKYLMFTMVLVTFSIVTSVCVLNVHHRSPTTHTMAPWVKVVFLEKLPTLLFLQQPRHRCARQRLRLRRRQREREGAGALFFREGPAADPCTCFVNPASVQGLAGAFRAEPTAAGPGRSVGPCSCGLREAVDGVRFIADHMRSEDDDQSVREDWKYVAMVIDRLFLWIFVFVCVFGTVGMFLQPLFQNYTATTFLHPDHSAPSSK

Regarding `BrC1=NOC2(C1)CN1CCC2CC1` (racemic), the values for the negative logarithm of the Ki (pKi) in test [1] and in test [2] were 6.19 and 7.87, respectively.

With `COC1=NOC2(CCCNC2)C1` (racemic), the pKi is under 4.00 in test [1], 5.43 in test [2] and 4.12 in test [3].

On to `C[N+]12CCC(C1)C1(CC(c3ccccc3)=NO1)C2` (racemic), for which the values for the negative logarithm of the Ki (pKi) in test [1] and in test [2] were 4.42 and 5.29, respectively.

On to `COC1=NOC2(C1)CN1CCC2CC1` (racemic), for which the negative-log Ki (pKi) in test [1] was 5.10; in test [2], 7.85.

On to `BrC1=NOC2(CCCNC2)C1` (racemic), for which the pKi is 4.24 in test [1] and 5.37 in test [2].

Consider `COC1=NOC2(C1)C[N+]1(C)CCC2CC1` (racemic), for which the results for the pKi in test [1] and in test [2] were 3.76 and 7.04, respectively.

As to `C[N+]1(C)CCCC2(CC(c3ccccc3)=NO2)C1` (racemic), the pKi in test [1] is under 4.00; in test [2], 6.15; in test [3], 5.18. Besides, in test [4], the Activity came to 26%.

In the case of `COC1=NOC2(CCCN(C)C2)C1` (racemic), the values for the pKi in test [1], in test [2] and in test [3] were under 4.00, 5.26 and 4.04, respectively. Moreover, in test [4], the Activity was determined as 7%.

In the case of `C[N+]1(C)CCCC2(CC(Br)=NO2)C1` (racemic), the pKi in test [1] is 4.30; in test [2], 5.43.

`CN1CCCC2(CC(c3ccccc3)=NO2)C1` (racemic): the figures for the pKi in test [1] and in test [2] were under 4.00 and 4.52, respectively.

`c1ccc(C2=NOC3(C2)CN2CCC3CC2)cc1` (racemic): the negative-log Ki (pKi) in test [1] was 4.66; in test [2], 7.60.

Turning to `COC1=NOC2(C1)CN1CCC2C1` (racemic), the results for the negative-log Ki (pKi) in test [1], in test [2] and in test [3] were 4.80, 6.38 and 4.34, respectively.

Turning to `C[N+]12CCC(CC1)C1(CC(Br)=NO1)C2` (racemic), the pKi is 4.49 in test [1] and 6.96 in test [2].

Regarding `COC1=NOC2(CCC[N+](C)(C)C2)C1` (racemic), the pKi in test [1] was 4.03; in test [2], 4.89.

With `CN1CCCC2(CC(Br)=NO2)C1` (racemic), the pKi is 4.36 in test [1] and 5.18 in test [2].

As to `BrC1=NOC2(C1)CN1CCC2C1` (racemic), the negative logarithm of the Ki (pKi) is 5.30 in test [1], 6.64 in test [2] and 4.89 in test [3]. Further, in test [4], the pEC50 was 4.08. Besides, in test [4], the Activity came out at 76%.

In the case of `COC1=NOC2(C1)C[N+]1(C)CCC2C1` (racemic), the negative-log Ki (pKi) in test [1] is 4.70; in test [2] it was 5.54.

As for `c1ccc(C2=NOC3(CCCNC3)C2)cc1` (racemic), the pKi in test [1] was under 4.00; in test [2], 5.35; in test [3] it was 4.37.

`c1ccc(C2=NOC3(C2)CN2CCC3C2)cc1` (racemic): the figures for the negative-log Ki (pKi) in test [1], in test [2] and in test [3] were 4.28, 5.44 and 4.80, respectively.

In the case of `C[N+]12CCC(C1)C1(CC(Br)=NO1)C2` (racemic), the figures for the negative logarithm of the Ki (pKi) in test [1] and in test [2] were 4.66 and 5.21, respectively.
